The text below walks through data of ChEMBL document CHEMBL4406829, “Synthesis and in vitro evaluation of piperazinyl-ureido sulfamates as steroid sulfatase inhibitors” (Eur J Med Chem, 2019).

The target in experiment [1] is T1, Steryl-sulfatase (Homo sapiens) (UniProt P08842).
T1 sequence (whole entry): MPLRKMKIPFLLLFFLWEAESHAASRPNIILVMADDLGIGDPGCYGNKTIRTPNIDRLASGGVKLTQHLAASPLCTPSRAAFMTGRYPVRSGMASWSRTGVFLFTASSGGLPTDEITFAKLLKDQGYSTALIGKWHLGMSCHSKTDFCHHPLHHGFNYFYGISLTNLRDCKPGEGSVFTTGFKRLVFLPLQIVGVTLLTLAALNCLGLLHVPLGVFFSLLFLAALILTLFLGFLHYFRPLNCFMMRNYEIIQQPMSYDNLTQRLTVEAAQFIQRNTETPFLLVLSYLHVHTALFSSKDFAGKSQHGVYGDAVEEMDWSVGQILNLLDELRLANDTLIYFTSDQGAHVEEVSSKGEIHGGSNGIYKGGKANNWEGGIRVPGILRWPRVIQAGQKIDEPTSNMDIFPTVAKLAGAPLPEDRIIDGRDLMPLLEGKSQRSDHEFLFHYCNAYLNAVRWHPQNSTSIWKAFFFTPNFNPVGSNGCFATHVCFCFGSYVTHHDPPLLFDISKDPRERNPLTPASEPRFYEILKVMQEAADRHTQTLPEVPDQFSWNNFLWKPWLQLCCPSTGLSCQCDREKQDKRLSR
Nature of the experiment: Inhibition of steroid sulfatase in human JEG3 cell lysates assessed as residual activity at 10 uM using [3H] E1S as substrate after 1 hr by scintillation spectrometry analysis relative to control; values are per cent of control. The settings on record: Lysate.

Experiment [2] addresses T2, Steryl-sulfatase (Homo sapiens, UniProt P08842).
T2 sequence (P08842 whole entry): T1 sequence (whole entry)
Nature of the experiment: Inhibition of steroid sulfatase in human JEG3 cell using [3H] E1S as substrate after 1 hr by scintillation spectrometry analysis. In outline:
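JEG-3 (human placental choriocarcinoma) lysate at 125 μg protein/mL incubated 1 h with inhibitor (0.001–10 μM) and [3H]E1S adjusted to 20 μM with unlabelled E1S. Estrone product was extracted with toluene, and [14C]E1 was used to correct for losses. Read-out was 3H/14C scintillation counting. IC50 from activity with and without inhibitor; mean ± S.D., n = 3.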

Structures are written as SMILES. pIC50: −log10 of the molar value.

Turning to `NS(=O)(=O)Oc1ccc(NC(=O)N2CCN(c3ccccc3)CC2)cc1`, in experiment [1], the residual activity (in general, the signal under treatment as a percentage of the control signal) is 16.9%.

For the compound `CCCCCCCCN1CCN(C(=O)Nc2ccc(OS(N)(=O)=O)cc2F)CC1`, the residual activity in experiment [1] is 29.6%.

On to `NS(=O)(=O)Oc1ccc(NC(=O)N2CCN(c3nccc(-c4cccc(C(F)(F)F)c4)n3)CC2)cc1`, for which the residual activity in experiment [1] was determined as 44.3%.

Regarding `NS(=O)(=O)Oc1ccc(NC(=O)N2CCN(Cc3cc4ccccc4o3)CC2)cc1`, in experiment [1], the residual activity was 20.2%.

`NS(=O)(=O)Oc1ccc(NC(=O)N2CCN(c3nccc(-c4cccc(Br)c4)n3)CC2)cc1`: the residual activity in experiment [1] stood at 39.4%.

For the compound `NS(=O)(=O)Oc1ccc(NC(=O)N2CCN(c3ccc(Cl)cc3)CC2)c(F)c1`, the residual activity in experiment [1] is 108%.

Consider `NS(=O)(=O)Oc1ccc(NC(=O)N2CCN(c3nccc(-c4cc5ccccc5o4)n3)CC2)cc1`, for which, in experiment [2], the pIC50 (usually the IC50 on a negative log10 scale, so that one unit is a factor of ten) was 6.86. The residual activity in experiment [1] was 4.7%.

As to `COc1cc(-c2ccnc(N3CCN(C(=O)Nc4ccc(OS(N)(=O)=O)cc4)CC3)n2)cc(OC)c1OC`, in experiment [1], the residual activity is 19%.

As to `CCCCCCCCN1CCN(C(=O)Nc2ccc(OS(N)(=O)=O)cc2Cl)CC1`, in experiment [1], the residual activity was found to be 71.6%.

As for `NS(=O)(=O)Oc1ccc(NC(=O)N2CCN(c3ccc(Cl)cc3)CC2)cc1Cl`, the residual activity in experiment [1] was 110%.

Regarding `NS(=O)(=O)Oc1ccc(NC(=O)N2CCN(c3ccc(Cl)c(Cl)c3)CC2)cc1`, the negative-log IC50 (pIC50) in experiment [2] is 5.91. In experiment [1], the residual activity came out at 23%.

`NS(=O)(=O)Oc1ccc(NC(=O)N2CCN(c3ccc(F)cc3)CC2)cc1`: the residual activity in experiment [1] is 93.5%.

`NS(=O)(=O)Oc1ccc(NC(=O)N2CCN(c3ccc(Cl)cc3)CC2)cc1F`: the pIC50 in experiment [2] was 8.29. Also, in experiment [1], the residual activity turned out to be 7.1%.

Turning to `Cc1cccc(N2CCN(C(=O)Nc3ccc(OS(N)(=O)=O)cc3F)CC2)c1C`, the residual activity in experiment [1] worked out at 109%.

In turn, `CCCCCCCN1CCN(C(=O)Nc2ccc(OS(N)(=O)=O)cc2)CC1` gave a negative logarithm of the IC50 (pIC50) in experiment [2] of 5.77. In addition, the residual activity in experiment [1] was 27.7%.

For `CCCCCCCCCCN1CCN(C(=O)Nc2ccc(OS(N)(=O)=O)cc2Cl)CC1`, the residual activity in experiment [1] stood at 102%.

With `Cc1cccc(-c2ccnc(N3CCN(C(=O)Nc4ccc(OS(N)(=O)=O)cc4)CC3)n2)c1`, the residual activity in experiment [1] was 26.7%.

With `Cc1cccc(N2CCN(C(=O)Nc3ccc(OS(N)(=O)=O)cc3)CC2)c1`, the residual activity in experiment [1] was determined as 10.4%.

As to `COc1ccc(N2CCN(C(=O)Nc3ccc(OS(N)(=O)=O)cc3)CC2)cc1`, in experiment [1], the residual activity stood at 37%.

In experiment [2], `Cc1cccc(N2CCN(C(=O)Nc3ccc(OS(N)(=O)=O)cc3)CC2)c1C` gave a pIC50 of 7.18. In experiment [1], the residual activity stood at 5.9%.

Regarding `COc1cccc(N2CCN(C(=O)Nc3ccc(OS(N)(=O)=O)cc3)CC2)c1`, the residual activity in experiment [1] amounted to 26.3%.

Take `Cc1ccccc1N1CCN(C(=O)Nc2ccc(OS(N)(=O)=O)cc2)CC1`: the residual activity in experiment [1] worked out at 47.9%.

In the case of `NS(=O)(=O)Oc1ccc(NC(=O)N2CCN(Cc3ccccc3)CC2)cc1`, the residual activity in experiment [1] stood at 18.7%.

In experiment [2], `Cc1cccc(N2CCN(C(=O)Nc3ccc(OS(N)(=O)=O)c(Cl)c3)CC2)c1C` had a pIC50 of 7.77. For the same compound, the residual activity in experiment [1] was 15.1%.

With `CCCCCCCCCCN1CCN(C(=O)Nc2ccc(OS(N)(=O)=O)cc2)CC1`, the negative logarithm of the IC50 (pIC50) in experiment [2] was 7.48. Besides, the residual activity in experiment [1] came to 3.5%.

In turn, `NS(=O)(=O)Oc1ccc(NC(=O)N2CCN(c3ccc(Cl)cc3)CC2)cc1` had a negative-log IC50 (pIC50) in experiment [2] of 7.03. Also, the residual activity in experiment [1] turned out to be 14.9%.

`CCCCCCCCCCN1CCN(C(=O)Nc2ccc(OS(N)(=O)=O)cc2F)CC1`: in experiment [1], the residual activity was 7.8%.

For the compound `CCCCCCCCCCN1CCN(C(=O)Nc2ccc(OS(N)(=O)=O)c(Cl)c2)CC1`, the residual activity in experiment [1] amounted to 25.4%.

As for `COc1ccc(-c2ccnc(N3CCN(C(=O)Nc4ccc(OS(N)(=O)=O)cc4)CC3)n2)cc1`, the residual activity in experiment [1] stood at 7.9%.

As for `NS(=O)(=O)Oc1ccc(NC(=O)N2CCN(c3nccc(-c4ccccc4)n3)CC2)cc1`, the residual activity in experiment [1] was 65.9%.

Compound `CCCCCCCCN1CCN(C(=O)Nc2ccc(OS(N)(=O)=O)c(F)c2)CC1` had a pIC50 in experiment [2] of 8.06. Also, the residual activity in experiment [1] was 11.4%.

In experiment [2], `CCCCCCCCN1CCN(C(=O)Nc2ccc(OS(N)(=O)=O)c(Cl)c2)CC1` showed a pIC50 of 7.72. The residual activity in experiment [1] was found to be 13.9%.

With `COc1ccc(-c2ccnc(N3CCN(C(=O)Nc4ccc(OS(N)(=O)=O)cc4)CC3)n2)cc1OC`, the residual activity in experiment [1] worked out at 60.7%.

On to `CCCCCCCCCCN1CCN(C(=O)Nc2ccc(OS(N)(=O)=O)c(F)c2)CC1`, for which, in experiment [1], the residual activity turned out to be 15.2%.

In experiment [2], `CCCCCCCCN1CCN(C(=O)Nc2ccc(OS(N)(=O)=O)cc2)CC1` gave a pIC50 of 7.36. In addition, the residual activity in experiment [1] is 12.4%.
